ChEMBL document CHEMBL1125901, “Synthesis and siderophore activity of albomycin-like peptides derived from N5-acetyl-N5-hydroxy-L-ornithine” (1991)
Activity calls are given as the source filed them. No cut-off for these calls is given here.

Columns and labels:
[1] = tested on: Shigella flexneri; assay: The relative ability of compound to promote the growth of Shigella flexneri SA 240, a strain lacking the ability to synthesize siderophores was measured as zone stimulation at concentration of 100 uM; format: functional
Procedure, shortened: (§1)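 SA240 (S. flexneri 2a SA100 iucD::Tn5, a siderophore-synthesis mutant) was grown overnight in Luria broth, then seeded at 10^3/mL into Luria agar with the iron chelator EDDA (250 µg/mL). Compounds were made as 10 mM water stocks and diluted in water to the test levels. Sterile disks holding 10 µL were laid on the agar and incubated 18 h at 37 °C. Diameters of the growth-stimulation zones were measured.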

[2] = tested on: Shigella flexneri; assay: The relative ability of compound to promote the growth of Shigella flexneri SA 240, a strain lacking the ability to synthesize siderophores was measured as zone stimulation at concentration of 5 mM; format: functional; procedure, shortened: as §1
[3] = tested on: Shigella flexneri; assay: The relative ability of compound to promote the growth of Shigella flexneri SA 240, a strain lacking the ability to synthesize siderophores was measured as zone stimulation at concentration of 50 uM; NA=No activity; format: functional, organism-based; procedure, shortened: as §1
[4] = tested on: Shigella flexneri; assay: The relative ability of compound to promote the growth of Shigella flexneri SA 240, a strain lacking the ability to synthesize siderophores was measured as zone stimulation at concentration of 500 uM; format: functional; procedure, shortened: as §1
[5] = tested on: Shigella flexneri; assay: The relative ability of compound to promote the growth of Shigella flexneri SA 240, a strain lacking the ability to synthesize siderophores was measured as zone stimulation at concentration of 1 mM; format: functional; procedure, shortened: as §1
[6] = tested on: Shigella flexneri; assay: The relative ability of compound to promote the growth of Shigella flexneri SA 240, a strain lacking the ability to synthesize siderophores was measured as zone stimulation at concentration of 5 mM; NA=No activity; format: functional, organism-based; procedure, shortened: as §1
[7] = tested on: Shigella flexneri; assay: The relative ability of compound to promote the growth of Shigella flexneri SA 240, a strain lacking the ability to synthesize siderophores was measured as zone stimulation at concentration of 100 uM; NA=No activity; format: functional, organism-based; procedure, shortened: as §1

Structure (SMILES) | Zone of stimulation [1] [mm] | Zone of stimulation [2] [mm] | Zone of stimulation [3] | Zone of stimulation [4] [mm] | Zone of stimulation [5] [mm] | Zone of stimulation [6] | Zone of stimulation [7]
CC(=O)N(O)CCC[C@H](NC(=O)[C@H](CCCN(O)C(C)=O)NC(=O)[C@@H](N)CCCN(O)C(C)=O)C(=O)N[C@@H](C(=O)O)c1ccc(O)cc1 | 15 | 45 | inactive | 25 | 40 | – | –
CC(=O)N(O)CCC[C@H](NC(=O)[C@H](CCCN(O)C(C)=O)NC(=O)[C@@H](N)CCCN(O)C(C)=O)C(=O)N[C@H](CO)C(=O)N[C@H](CC(=O)O)C(=O)O | – | – | – | – | – | inactive | –
CC(=O)N(O)CCC[C@H](NC(=O)[C@H](CCCN(O)C(C)=O)NC(=O)[C@@H](N)CCCN(O)C(C)=O)C(=O)N[C@@H](C(=O)O)c1ccccc1 | 17 | 45 | inactive | 28 | 41 | – | –
CC(=O)N(O)CCC[C@H](NC(=O)[C@H](CCCN(O)C(C)=O)NC(=O)[C@@H](N)CCCN(O)C(C)=O)C(=O)N[C@H](CO)C(=O)O | – | 18 | – | 12 | 12 | – | inactive
CC(=O)N(O)CCC[C@H](N)C(=O)O | – | – | – | – | – | inactive | –
CC(=O)N(O)CCC[C@H](NC(=O)[C@H](CCCN(O)C(C)=O)NC(=O)[C@@H](N)CCCN(O)C(C)=O)C(=O)O | 13 | 40 | inactive | 30 | 37 | – | –
